Active and inactive are the calls of the source.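 The calls were made as follows: active = rising caspase curve whose AC50 is at most ten times the top dose tested; inconclusive = flat fit between 30 and 70%, or a poor fit; inactive = the rest.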
How the values were obtained:
[1] = apoptosis induction in WT mouse fibroblasts – cell-based, wild-type MEF, Caspase-Glo luminescence, dry powder, counter-screen for A1 (Bcl2-A1) inhibitor project, dose response (AID 488902); settings: wild-type MEF caspase activation, Caspase-Glo luminescence, 3 h
In short: (§1)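 Test system: unprimed wild-type MEF cells. Technique: luminescence with CaspaseGlo reagent, 1:1 dilution in 50 mM HEPES. Compound dosing: dose-response series from dry powder, 100 nL pinned per well. Read-out: caspase activation. Timing: compound 3 h at 37 °C, 5% CO2, caspase reagent 1 h.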

[2] = test system: wild-type MEF caspase activation, Caspase-Glo luminescence, 3 h; test: as above
In short: as §1

C=C1[C@@H](C)[C@H]2[C@H](Cc3ccccc3)NC(=O)[C@]23[C@H](OC(C)=O)/C=C/[C@](C)(O)C(=O)[C@@H](C)C/C=C/[C@H]3[C@@H]1O
caspase activation ([1]; at 150 µM (top of the series)): -0.119% (inactive)

CC(=O)OC(C)(C)/C=C/C(=O)[C@](C)(O)C1[C@H](O)C[C@@]2(C)C3CC=C4C(C[C@H](O)C(=O)C4(C)C)[C@]3(C)C(=O)C[C@]12C (stereo not given in full)
caspase activation ([1]; at 150 µM (top of the series)): 0.64% (inactive)

O=C(Oc1cccc(/C=N/Nc2nc(Nc3ccccc3)nc(N3CCOCC3)n2)c1)c1ccco1
caspase activation ([1]; at 150 µM (top of the series)): 0.0158% (inactive)

CCc1cc2c(=O)c(-c3cnn(-c4ccccc4)c3)c(C)oc2cc1OCC(=O)Nc1cccc(C)c1
AC50 [2]: 2.93 µM

Cc1cc(C(=O)CCl)c(C)n1CCc1ccc(Cl)cc1
AC50 [2]: 16.3 µM

C=C1[C@@H](C)[C@H]2[C@H](Cc3ccccc3)NC(=O)[C@]23OC(=O)/C=C\[C@H](O)CCC[C@@H](C)C/C=C/[C@H]3[C@@H]1O
caspase activation ([1]; at 150 µM (top of the series)): 0.465% (inactive)

Cc1cccc(CS(=O)(=O)c2ncc(Cl)c(C(=O)Nc3nnc(C(C)C)s3)n2)c1
caspase activation ([1]; at 150 µM (top of the series)): -1.13% (inactive)

C/C1=C/C(=O)O[C@@H]2C[C@@H](CC[C@H](C)/C=C\CC1)O[C@@](O)(C1CSC(=O)N1)C2 (stereo not given in full)
caspase activation ([1]; at 150 µM (top of the series)): 0.912% (inactive)

Cc1c(C=O)c(C=O)c(C)n1Cc1ccccc1
caspase activation ([1]; at 150 µM (top of the series)): 1.13% (inactive)

CC(=O)N[C@H]1[C@H](O[C@H]2CC[C@@]3(C)C(CC[C@]4(C)C3CC=C3[C@@H]5CC(C)(C)CC[C@]5(C(=O)OC5OCC(O)C(O)C5O)C(O)C[C@]34C)C2(C)C)O[C@H](COC2OCC(O)C(OC3OCC(O)C(O)C3O)C2O)[C@@H](O[C@@H]2O[C@@H](C)[C@H](O)[C@@H](O)[C@H]2O[C@@H]2O[C@@H](C)[C@H](O)[C@@H](O)[C@H]2O)[C@@H]1O (stereo not given in full)
caspase activation ([1]; at 135 µM (top of the series)): -0.32% (inactive)

CCSc1nnc(NC(=O)c2nc(S(=O)(=O)Cc3ccc(F)cc3)ncc2Cl)s1
caspase activation ([1]; at 150 µM (top of the series)): -2.01% (inactive)

CC(C)(C)n1nc(-c2ccc(Cl)cc2)c2c(N)ncnc21
caspase activation ([1]; at 150 µM (top of the series)): 2.53% (inactive)

Cc1ccc(Sc2c([N+](=O)[O-])c(=O)n(C)c3ccccc23)cc1
caspase activation ([1]; at 150 µM (top of the series)): 1.56% (inactive)

O=C(CCl)N=c1sccn1Cc1ccccc1Cl
caspase activation ([1]; at 150 µM (top of the series)): 0.637% (inactive)

COc1cc(CN2CCN(c3cc(C)ccc3C)CC2)ccc1O
AC50 [2]: > 150 µM (inactive)

COc1cccc(C(=O)C(C#N)=C(SC)SC)c1
caspase activation ([1]; at 150 µM (top of the series)): -1.91% (inactive)

Cc1cccc(NC(=O)/C(C#N)=C/c2cn(CC(=O)NCc3ccco3)c3ccccc23)c1
AC50 [2]: 4.34 µM

Cc1ccc(CS(=O)(=O)c2ncc(Cl)c(C(=O)Nc3nnc(C(C)C)s3)n2)cc1
caspase activation ([1]; at 150 µM (top of the series)): -1.41% (inactive)

CCc1nnc(NC(=O)c2nc(S(=O)(=O)Cc3ccccc3)ncc2Cl)s1
caspase activation ([1]; at 150 µM (top of the series)): -0.316% (inactive)

CCOC(=O)CSC1=N/C(=C/c2ccc(-n3cncn3)cc2)C(=O)N1C(C)=O
caspase activation ([1]; at 150 µM (top of the series)): 2.7% (inactive)

Cc1c(CCOC(=O)c2ccc(N3CCOCC3)c([N+](=O)[O-])c2)sc[n+]1CC#N
caspase activation ([1]; at 150 µM (top of the series)): 0.157% (inactive)

Cn1c(=NC(=O)CCl)sc2ccccc21
caspase activation ([1]; at 150 µM (top of the series)): 0.0802% (inactive)

COc1cc(/C=C(/C#N)c2nc3ccccc3[nH]2)ccc1OCC(=O)Nc1ccccc1C(C)C
caspase activation ([1]; at 150 µM (top of the series)): 0.773% (inactive)

COc1ccc(N(C(=O)CCl)C(C(=O)NCCc2ccccc2)c2cccs2)cc1Cl (stereo not given)
AC50 [2]: 15.5 µM

Nc1nc(F)nc2c1ncn2[C@@H]1O[C@H](CO)[C@@H](O)[C@H]1O
caspase activation ([1]; at 150 µM (top of the series)): -0.43% (inactive)
